ChEMBL document CHEMBL1136894, “New antituberculotics originated from salicylanilides with promising in vitro activity against atypical mycobacterial strains” (Bioorg Med Chem, 2009)
Converted amounts (≈) assume the structure as drawn.

Key:
[1] = Lipophilicity, log K by HPLC; type: physicochemical
Outline: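 Capacity factors k were measured by RP-HPLC and log k was calculated from them.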

[2] = test system: Mycobacterium tuberculosis; assay: Antimycobacterial activity against Mycobacterium tuberculosis CNCTC My 331/88 after 14 days; type: functional; conditions: CNCTC My 331/88, 336 h
Outline: (§1)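 Broth dilution in Sula semisynthetic medium, compounds added as DMSO solutions at 250, 125, 62, 32, 16, 8, 4, 2 and 1. Strains came from the Czech National Collection of Type Cultures; the M. tuberculosis inoculum was diluted 10^-3. Cultures were incubated at 37 °C, and MIC was read after 7, 14 and 21 days.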

Mycobacterium kansasii [3] = assay: Antimycobacterial activity against Mycobacterium kansasii CNCTC My 235/80 after 21 days; type: functional; conditions: CNCTC My 235/80, 504 h
Outline: (§2)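 Compounds were added as DMSO solutions to Sula semisynthetic medium at 250, 125, 62, 32, 16, 8, 4, 2 and 1 µmol/L. Two M. kansasii strains were used: CNCTC My 235/80 and clinical isolate 6509/96, each with strain dilution 10^-4. Incubation was at 37 °C, and MIC was read at 7, 14 and 21 days.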

Mycobacterium avium [4] = assay: Antimycobacterial activity against Mycobacterium avium CNCTC My 330/88 after 14 days; type: functional; conditions: CNCTC My 330/88, 336 h; outline: as §1
Mycobacterium avium [5] = assay: Antimycobacterial activity against Mycobacterium avium CNCTC My 330/88 after 21 days; type: functional; conditions: CNCTC My 330/88, 504 h; outline: as §1
Mycobacterium kansasii [6] = assay: Antimycobacterial activity against Mycobacterium kansasii isolate 6509/96 after 14 days; type: functional; conditions: isolate 6509/96, 336 h; outline: as §2
Mycobacterium kansasii [7] = assay: Antimycobacterial activity against Mycobacterium kansasii CNCTC My 235/80 after 7 days; type: functional; conditions: CNCTC My 235/80, 168 h; outline: as §2
[8] = test system: Mycobacterium tuberculosis; assay: Antimycobacterial activity against Mycobacterium tuberculosis CNCTC My 331/88 after 21 days; type: functional; conditions: CNCTC My 331/88, 504 h; outline: as §1
Mycobacterium kansasii [9] = assay: Antimycobacterial activity against Mycobacterium kansasii CNCTC My 235/80 after 14 days; type: functional; conditions: CNCTC My 235/80, 336 h; outline: as §2
Mycobacterium kansasii [10] = assay: Antimycobacterial activity against Mycobacterium kansasii isolate 6509/96 after 7 days; type: functional; conditions: isolate 6509/96, 168 h; outline: as §2
Mycobacterium kansasii [11] = assay: Antimycobacterial activity against Mycobacterium kansasii isolate 6509/96 after 21 days; type: functional; conditions: isolate 6509/96, 504 h; outline: as §2

Structure (SMILES)	log K [1]	MIC [2] [µM]	MIC (Mycobacterium kansasii [3]) [µM]	MIC (Mycobacterium avium [4]) [µM]	MIC (Mycobacterium avium [5]) [µM]	MIC (Mycobacterium kansasii [6]) [µM]	MIC (Mycobacterium kansasii [7]) [µM]	MIC [8] [µM]	MIC (Mycobacterium kansasii [9]) [µM]	MIC (Mycobacterium kansasii [10]) [µM]	MIC (Mycobacterium kansasii [11]) [µM]
O=C(N[C@@H](Cc1ccccc1)C(=O)Oc1ccc(Cl)cc1C(=O)Nc1ccc(Cl)c(Cl)c1)OCc1ccccc1	1.3056	2 (≈ 1.2 µg/mL)	8 (≈ 4.78 µg/mL)	16 (≈ 9.57 µg/mL)	32 (≈ 19.1 µg/mL)	8 (≈ 4.78 µg/mL)	4 (≈ 2.39 µg/mL)	2 (≈ 1.2 µg/mL)	4 (≈ 2.39 µg/mL)	8 (≈ 4.78 µg/mL)	8 (≈ 4.78 µg/mL)
CC(C)[C@H](NC(=O)OCc1ccccc1)C(=O)Oc1ccc(Cl)cc1C(=O)Nc1ccc(Cl)cc1	0.9417	4 (≈ 2.06 µg/mL)	16 (≈ 8.25 µg/mL)	16 (≈ 8.25 µg/mL)	16 (≈ 8.25 µg/mL)	8 (≈ 4.12 µg/mL)	8 (≈ 4.12 µg/mL)	4 (≈ 2.06 µg/mL)	16 (≈ 8.25 µg/mL)	8 (≈ 4.12 µg/mL)	16 (≈ 8.25 µg/mL)
C[C@@H](NC(=O)OCc1ccccc1)C(=O)Oc1ccc(Cl)cc1C(=O)Nc1ccc(Cl)cc1	0.7294	4 (≈ 1.95 µg/mL)	16 (≈ 7.8 µg/mL)	16 (≈ 7.8 µg/mL)	16 (≈ 7.8 µg/mL)	8 (≈ 3.9 µg/mL)	8 (≈ 3.9 µg/mL)	4 (≈ 1.95 µg/mL)	16 (≈ 7.8 µg/mL)	8 (≈ 3.9 µg/mL)	16 (≈ 7.8 µg/mL)
CC(C)[C@@H](NC(=O)OCc1ccccc1)C(=O)Oc1ccc(Cl)cc1C(=O)Nc1ccc(Cl)cc1	0.9421	4 (≈ 2.06 µg/mL)	16 (≈ 8.25 µg/mL)	16 (≈ 8.25 µg/mL)	16 (≈ 8.25 µg/mL)	8 (≈ 4.12 µg/mL)	8 (≈ 4.12 µg/mL)	4 (≈ 2.06 µg/mL)	8 (≈ 4.12 µg/mL)	8 (≈ 4.12 µg/mL)	16 (≈ 8.25 µg/mL)
O=C(N[C@H](Cc1ccccc1)C(=O)Oc1ccc(Cl)cc1C(=O)Nc1ccc(Cl)cc1)OCc1ccccc1	1.0678	4 (≈ 2.25 µg/mL)	8 (≈ 4.51 µg/mL)	16 (≈ 9.01 µg/mL)	16 (≈ 9.01 µg/mL)	8 (≈ 4.51 µg/mL)	8 (≈ 4.51 µg/mL)	4 (≈ 2.25 µg/mL)	8 (≈ 4.51 µg/mL)	8 (≈ 4.51 µg/mL)	16 (≈ 9.01 µg/mL)
O=C(N[C@@H](Cc1ccccc1)C(=O)Oc1ccc(Cl)cc1C(=O)Nc1ccc(Cl)cc1)OCc1ccccc1	1.0971	4 (≈ 2.25 µg/mL)	16 (≈ 9.01 µg/mL)	16 (≈ 9.01 µg/mL)	16 (≈ 9.01 µg/mL)	16 (≈ 9.01 µg/mL)	8 (≈ 4.51 µg/mL)	4 (≈ 2.25 µg/mL)	16 (≈ 9.01 µg/mL)	8 (≈ 4.51 µg/mL)	16 (≈ 9.01 µg/mL)
CC(C)[C@H](NC(=O)OCc1ccccc1)C(=O)Oc1cc(Cl)ccc1C(=O)Nc1ccc(Cl)cc1	0.8804	4 (≈ 2.06 µg/mL)	8 (≈ 4.12 µg/mL)	16 (≈ 8.25 µg/mL)	16 (≈ 8.25 µg/mL)	8 (≈ 4.12 µg/mL)	4 (≈ 2.06 µg/mL)	8 (≈ 4.12 µg/mL)	8 (≈ 4.12 µg/mL)	4 (≈ 2.06 µg/mL)	16 (≈ 8.25 µg/mL)
O=C(CNC(=O)OCc1ccccc1)Oc1ccc(Cl)cc1C(=O)Nc1ccc(Cl)c(Cl)c1	0.8639	1 (≈ 0.508 µg/mL)	16 (≈ 8.12 µg/mL)	16 (≈ 8.12 µg/mL)	32 (≈ 16.2 µg/mL)	8 (≈ 4.06 µg/mL)	8 (≈ 4.06 µg/mL)	2 (≈ 1.02 µg/mL)	8 (≈ 4.06 µg/mL)	8 (≈ 4.06 µg/mL)	8 (≈ 4.06 µg/mL)
CC(C)[C@H](NC(=O)OCc1ccccc1)C(=O)Oc1ccc(Cl)cc1C(=O)Nc1cccc(Cl)c1	0.8972	4 (≈ 2.06 µg/mL)	16 (≈ 8.25 µg/mL)	16 (≈ 8.25 µg/mL)	16 (≈ 8.25 µg/mL)	16 (≈ 8.25 µg/mL)	8 (≈ 4.12 µg/mL)	4 (≈ 2.06 µg/mL)	16 (≈ 8.25 µg/mL)	8 (≈ 4.12 µg/mL)	16 (≈ 8.25 µg/mL)
C[C@@H](NC(=O)OCc1ccccc1)C(=O)Oc1ccc(Cl)cc1C(=O)Nc1ccc(Cl)c(Cl)c1	0.938	2 (≈ 1.04 µg/mL)	16 (≈ 8.35 µg/mL)	16 (≈ 8.35 µg/mL)	32 (≈ 16.7 µg/mL)	8 (≈ 4.17 µg/mL)	8 (≈ 4.17 µg/mL)	4 (≈ 2.09 µg/mL)	8 (≈ 4.17 µg/mL)	4 (≈ 2.09 µg/mL)	8 (≈ 4.17 µg/mL)
NNC(=O)c1ccncc1 [ISONIAZID]	–	0.5 (≈ 0.0686 µg/mL)	> 250	> 250	> 250	8 (≈ 1.1 µg/mL)	> 250	0.5 (≈ 0.0686 µg/mL)	> 250	4 (≈ 0.549 µg/mL)	8 (≈ 1.1 µg/mL)
